Results published in ChEMBL document CHEMBL1141803, “Floratheasaponins A-C, acylated oleanane-type triterpene oligoglycosides with anti-hyperlipidemic activities from flowers of the tea plant (Camellia sinensis)” (2005).

Tests used:
Assay type in all cases: functional
Mus musculus [1] = test: Antihyperlipidemic activity in olive oil-treated ddY mouse assessed as serum triglyceride level at 50 mg/kg, po after 4 hrs
Outline: (§1)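 Male ddY mice (25-30 g) kept at 23 ± 2 °C on standard chow, fasted 24-26 h with free access to water, conscious. Test sample given orally; olive oil (5 mL/kg, p.o.) given 30 min later. Blood drawn from the infraorbital venous plexus 2, 4 and 6 h after olive oil. Serum TG measured enzymatically (triglyceride E test). Means ± SEM, n = 5-12 per group.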

Mus musculus [2] = test: Antihyperlipidemic activity in olive oil-treated ddY mouse assessed as serum triglyceride level at 100 mg/kg, po after 6 hrs; outline: as §1
Mus musculus [3] = test: Antihyperlipidemic activity in olive oil-treated ddY mouse assessed as serum triglyceride level at 50 mg/kg, po after 2 hrs; outline: as §1
Mus musculus [4] = test: Antihyperlipidemic activity in olive oil-treated ddY mouse assessed as serum triglyceride level at 100 mg/kg, po after 4 hrs; outline: as §1
Mus musculus [5] = test: Antihyperlipidemic activity in olive oil-treated ddY mouse assessed as serum triglyceride level at 100 mg/kg, po after 2 hrs; outline: as §1
Mus musculus [6] = test: Antihyperlipidemic activity in olive oil-treated ddY mouse assessed as serum triglyceride level at 50 mg/kg, po after 6 hrs; outline: as §1
Mus musculus [7] = test: Antihyperlipidemic activity in olive oil-treated ddY mouse assessed as serum triglyceride level at 500 mg/kg, po after 4 hrs; outline: as §1
Mus musculus [8] = test: Antihyperlipidemic activity in olive oil-treated ddY mouse assessed as serum triglyceride level at 250 mg/kg, po after 6 hrs; outline: as §1
Mus musculus [9] = test: Antihyperlipidemic activity in olive oil-treated ddY mouse assessed as serum triglyceride level at 500 mg/kg, po after 6 hrs; outline: as §1
Mus musculus [10] = test: Antihyperlipidemic activity in olive oil-treated ddY mouse assessed as serum triglyceride level at 125 mg/kg, po after 6 hrs; outline: as §1
Mus musculus [11] = test: Antihyperlipidemic activity in olive oil-treated ddY mouse assessed as serum triglyceride level at 125 mg/kg, po after 2 hrs; outline: as §1
Mus musculus [12] = test: Antihyperlipidemic activity in olive oil-treated ddY mouse assessed as serum triglyceride level at 250 mg/kg, po after 2 hrs; outline: as §1
Mus musculus [13] = test: Antihyperlipidemic activity in olive oil-treated ddY mouse assessed as serum triglyceride level at 500 mg/kg, po after 2 hrs; outline: as §1
Mus musculus [14] = test: Antihyperlipidemic activity in olive oil-treated ddY mouse assessed as serum triglyceride level at 125 mg/kg, po after 4 hrs; outline: as §1
Mus musculus [15] = test: Antihyperlipidemic activity in olive oil-treated ddY mouse assessed as serum triglyceride level at 250 mg/kg, po after 4 hrs; outline: as §1
Mus musculus [16] = test: Antihyperlipidemic activity in olive oil-treated ddY mouse assessed as serum triglyceride level at 25 mg/kg, po after 2 hrs; outline: as §1
Mus musculus [17] = test: Antihyperlipidemic activity in olive oil-treated ddY mouse assessed as serum triglyceride level at 25 mg/kg, po after 4 hrs; outline: as §1
Mus musculus [18] = test: Antihyperlipidemic activity in olive oil-treated ddY mouse assessed as serum triglyceride level at 25 mg/kg, po after 6 hrs; outline: as §1
Mus musculus [19] = test: Antihyperlipidemic activity in olive oil-treated ddY mouse assessed as serum triglyceride level at 12.5 mg/kg, po after 6 hrs; outline: as §1
Mus musculus [20] = test: Antihyperlipidemic activity in olive oil-treated ddY mouse assessed as serum triglyceride level at 6.25 mg/kg, po after 2 hrs; outline: as §1
Mus musculus [21] = test: Antihyperlipidemic activity in olive oil-treated ddY mouse assessed as serum triglyceride level at 12.5 mg/kg, po after 4 hrs; outline: as §1
Mus musculus [22] = test: Antihyperlipidemic activity in olive oil-treated ddY mouse assessed as serum triglyceride level at 6.25 mg/kg, po after 6 hrs; outline: as §1
Mus musculus [23] = test: Antihyperlipidemic activity in olive oil-treated ddY mouse assessed as serum triglyceride level at 6.25 mg/kg, po after 4 hrs; outline: as §1
Mus musculus [24] = test: Antihyperlipidemic activity in olive oil-treated ddY mouse assessed as serum triglyceride level at 12.5 mg/kg, po after 2 hrs; outline: as §1

Compound | Activity (Mus musculus [1]) [mg/dL] | Activity (Mus musculus [2]) [mg/dL] | Activity (Mus musculus [3]) [mg/dL] | Activity (Mus musculus [4]) [mg/dL] | Activity (Mus musculus [5]) [mg/dL] | Activity (Mus musculus [6]) [mg/dL] | Activity (Mus musculus [16]) [mg/dL] | Activity (Mus musculus [17]) [mg/dL] | Activity (Mus musculus [18]) [mg/dL] | other results
CC1(C)C[C@H]2C3=CC[C@@H]4[C@@]5(C)CC[C@H](O[C@@H]6O[C@H](C(=O)O)[C@@H](O)[C@H](O[C@@H]7OC[C@H](O)[C@H](O)[C@H]7O[C@@H]7OC[C@@H](O)[C@H](O)[C@H]7O)[C@H]6O[C@@H]6O[C@H](CO)[C@H](O)[C@H](O)[C@H]6O)[C@@](C)(C=O)C5CC[C@@]4(C)[C@]3(C)C[C@@H](O)[C@@]2(CO)[C@@H](O)[C@@H]1O (stereo partly drawn) | 410.5 | 314.3 | 468.7 | 363.2 | 440.8 | 332.3 | – | – | – | –
CCOC(=O)C(C)(C)Oc1ccc(Cl)cc1 [CLOFIBRATE] | – | – | – | – | – | – | – | – | – | Activity (Mus musculus [7]): 239.7 mg/dL; Activity (Mus musculus [8]): 443.3 mg/dL; Activity (Mus musculus [9]): 373.5 mg/dL; Activity (Mus musculus [10]): 333.4 mg/dL; Activity (Mus musculus [11]): 377.5 mg/dL; Activity (Mus musculus [12]): 441.2 mg/dL; Activity (Mus musculus [13]): 318.2 mg/dL; Activity (Mus musculus [14]): 295 mg/dL; Activity (Mus musculus [15]): 340.5 mg/dL
C/C=C\C(=O)O[C@H]1[C@H](OC(C)=O)[C@]2(CO)[C@H](O)C[C@]3(C)C(=CC[C@@H]4[C@@]5(C)CC[C@H](O[C@@H]6O[C@H](C(=O)O)[C@@H](O)[C@H](O[C@@H]7OC[C@H](O)[C@H](O)[C@H]7O[C@@H]7OC[C@@H](O)[C@H](O)[C@H]7O)[C@H]6O[C@@H]6O[C@H](CO)[C@H](O)[C@H](O)[C@H]6O)C(C)(C)C5CC[C@]43C)[C@@H]2CC1(C)C (stereo partly drawn) [FLORATHEASAPONIN A] | 392.9 | 322.3 | 387.4 | 242 | 158.3 | 256.8 | 411 | 251.8 | 135.7 | –
CCCCCCCCCCC[C@@H](C[C@@H]1OC(=O)[C@H]1CCCCCC)OC(=O)[C@H](CC(C)C)NC=O [ORLISTAT] | – | – | – | – | – | – | 158.9 | 132.2 | 140.1 | Activity (Mus musculus [19]): 189.7 mg/dL; Activity (Mus musculus [20]): 266.4 mg/dL; Activity (Mus musculus [21]): 176 mg/dL; Activity (Mus musculus [22]): 155.6 mg/dL; Activity (Mus musculus [23]): 179.3 mg/dL; Activity (Mus musculus [24]): 187.9 mg/dL
C/C=C\C(=O)O[C@H]1[C@H](OC(C)=O)[C@]2(CO)[C@H](O)C[C@]3(C)C(=CC[C@@H]4[C@@]5(C)CC[C@H](O[C@@H]6O[C@H](C(=O)O)[C@@H](O)[C@H](O[C@@H]7OC[C@H](O)[C@H](O)[C@H]7O[C@@H]7OC[C@@H](O)[C@H](O)[C@H]7O)[C@H]6O[C@@H]6O[C@H](CO)[C@H](O)[C@H](O)[C@H]6O)[C@@](C)(C=O)C5CC[C@]43C)[C@@H]2CC1(C)C (stereo partly drawn) [THEASAPONIN E1] | 312.2 | 294.9 | 373.9 | 389.5 | 342.3 | 267.2 | 578.5 | 430.7 | 233.9 | –
C/C=C\C(=O)O[C@H]1[C@H](O)[C@]2(COC(C)=O)[C@H](O)C[C@]3(C)C(=CC[C@@H]4[C@@]5(C)CC[C@H](O[C@@H]6O[C@H](C(=O)O)[C@@H](O)[C@H](O[C@@H]7OC[C@H](O)[C@H](O)[C@H]7O[C@@H]7OC[C@@H](O)[C@H](O)[C@H]7O)[C@H]6O[C@@H]6O[C@H](CO)[C@H](O)[C@H](O)[C@H]6O)[C@@](C)(C=O)C5CC[C@]43C)[C@@H]2CC1(C)C (stereo partly drawn) [THEASAPONIN E2] | 507.5 | 396.4 | 552.9 | 507 | 509.4 | 361.3 | – | – | – | –
